From ChEMBL document CHEMBL1152452, “Modifications incorporated in CpG motifs of oligodeoxynucleotides lead to antagonist activity of toll-like receptors 7 and 9” (2009)
Active and inactive are the calls of the source.

Tests used:
Mus musculus [1] = assay: Immunostimulatory activity in C57BL/6 mouse assessed as induction of KC level in serum at 2 mg/kg, sc after 2 hrs by Luminex multiplex assay; type: functional, organism-based; set-up: dose 2 mg/kg
Summary of the method: (§1)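 Female C57BL/6 mice, 5–6 weeks old, n = 3, received a single 2 mg/kg subcutaneous ODN injection in the right flank. Blood was taken by retro-orbital bleeding 2 h later. Naive mice served as baseline. Representative of three experiments.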

Mus musculus [2] = assay: Immunostimulatory activity in C57BL/6 mouse assessed as inhibition of 5'-CTATCTGACGTTCTCTGT-3'-induced KC production in serum at 2 mg/kg, sc administered 24 hrs prior to 5'-CTATCTGACGTTCTCTGT-3' challenge measured after 2 hrs by Luminex multiplex assay; type: functional, organism-based; set-up: dose 2 mg/kg
Summary of the method: (§2)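 C57BL/6 mice received 2 mg/kg ODN sc in one flank. After 24 h, the TLR9 agonist ODN was given at 0.5 mg/kg sc in the opposite flank. Blood was drawn 2 h later and serum cytokines/chemokines were quantified by Luminex multiplex assay. Percent inhibition was taken against the agonist alone. Representative of three experiments.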

Splenocyte [3] = assay: Immunostimulatory activity in C57BL/6 mouse splenocytes assessed as induction of IL6 secretion at 2 to 10 ug/ml after 24 hrs by sandwich ELISA; type: functional, cell-based
Summary of the method: (§3)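 C57BL/6 splenocytes (mice 5–8 weeks) at 5 × 10^6 cells/mL in RPMI complete medium. ODNs dissolved in PBS were added and the cells incubated at 37 °C for 24 h. Supernatant IL-12 or IL-6 was measured by sandwich ELISA. Runs were done two or three times, in duplicate per concentration.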

Splenocyte [4] = assay: Immunostimulatory activity in C57BL/6 mouse splenocytes assessed as induction of IL12 secretion at 2 to 10 ug/ml after 24 hrs by sandwich ELISA; type: functional, cell-based; summary of the method: as §3
Splenocyte [5] = assay: Inhibition of 5'-CTATCTGACGTTCTCTGT-3'-induced IL12 secretion in C57BL/6 mouse splenocytes at 4 ug/ml after 24 hrs by sandwich ELISA; type: functional, cell-based
Summary of the method: (§4)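 Splenocytes from 5–8-week C57BL/6 mice, 5 × 10^6 cells/mL in RPMI complete medium, were co-incubated with the TLR9 agonist ODN (1 µg/mL) plus test ODN at 1 or 4 µg/mL, or over a concentration series, at 37 °C for 24 h. Supernatant IL-12 or IL-6 was measured by sandwich ELISA. Runs were done in duplicate, with three independent experiments.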

[6] = molecular target: T1, Toll-like receptor 9 (Mus musculus) (UniProt Q9EQU3); assay: Activation of mouse TLR9 expressed in HEK293 cells assessed as NF-kappaB level at 0.3 ug/mL after 18 hrs by reporter gene assay; type: cell-based
T1 sequence (whole entry): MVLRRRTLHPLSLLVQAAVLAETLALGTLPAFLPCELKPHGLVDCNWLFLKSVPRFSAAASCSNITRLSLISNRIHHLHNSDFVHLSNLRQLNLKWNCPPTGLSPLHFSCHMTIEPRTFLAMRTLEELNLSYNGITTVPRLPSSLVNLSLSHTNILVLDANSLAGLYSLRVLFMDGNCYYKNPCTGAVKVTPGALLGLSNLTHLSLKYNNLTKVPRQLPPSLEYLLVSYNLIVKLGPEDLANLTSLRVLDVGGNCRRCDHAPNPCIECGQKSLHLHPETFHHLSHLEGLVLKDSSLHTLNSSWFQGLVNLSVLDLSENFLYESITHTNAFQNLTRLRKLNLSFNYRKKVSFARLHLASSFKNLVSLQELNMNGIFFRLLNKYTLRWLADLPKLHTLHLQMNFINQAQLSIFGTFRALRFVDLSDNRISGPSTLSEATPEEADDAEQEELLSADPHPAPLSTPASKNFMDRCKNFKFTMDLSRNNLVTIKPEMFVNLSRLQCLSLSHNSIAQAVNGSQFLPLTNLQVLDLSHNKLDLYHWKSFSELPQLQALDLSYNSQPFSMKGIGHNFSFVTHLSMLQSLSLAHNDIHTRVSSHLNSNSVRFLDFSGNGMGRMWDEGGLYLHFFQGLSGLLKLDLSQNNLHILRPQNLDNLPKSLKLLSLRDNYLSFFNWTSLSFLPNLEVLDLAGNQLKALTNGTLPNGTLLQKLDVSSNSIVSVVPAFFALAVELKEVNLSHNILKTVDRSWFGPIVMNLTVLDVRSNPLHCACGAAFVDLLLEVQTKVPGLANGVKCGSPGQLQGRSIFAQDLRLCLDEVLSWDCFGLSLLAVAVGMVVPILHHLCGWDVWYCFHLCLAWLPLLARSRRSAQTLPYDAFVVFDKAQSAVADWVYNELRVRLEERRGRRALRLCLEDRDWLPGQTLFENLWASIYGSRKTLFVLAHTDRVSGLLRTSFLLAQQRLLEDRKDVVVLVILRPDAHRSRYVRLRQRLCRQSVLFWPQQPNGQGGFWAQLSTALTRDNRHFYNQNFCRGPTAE
Summary of the method: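 HEK293 cells stably expressing mouse TLR9 were transiently transfected with a SEAP reporter for 6 h, then stimulated with ODN at 0.1, 0.3 or 1 μg/mL for 18 h. Reporter expression is given as fold change in NF-κB activity over medium. Representative of two independent experiments.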

J774 = assay: Activation of NF-kappaB in mouse J774 cells at 2.5 ug/ml after 1 hr by EMSA; type: cell-based
Summary of the method: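 Murine J774 macrophages in DMEM with 10% FBS and antibiotics, plated at 5×10^6 cells/well. ODNs were given alone or together for 1 h. For inhibition, the agonist ODN at 0.5 μg/mL was co-incubated with the modified ODN at 2.5 μg/mL. Nuclear extracts were resolved by EMSA on native polyacrylamide gels and read by autoradiography.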

Mus musculus [7] = assay: Immunostimulatory activity in C57BL/6 mouse assessed as inhibition of 5'-CTATCTGACGTTCTCTGT-3'-induced IL12 production in serum at 2 mg/kg, sc administered 24 hrs prior to 5'-CTATCTGACGTTCTCTGT-3' challenge measured after 2 hrs by sandwich ELISA; type: functional; details: C57BL/6, sc, route subcutaneous
Summary of the method: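 C57BL/6 mice were pretreated sc in the right flank with 2, 5 or 10 mg/kg ODN. After 24 h, the TLR9 agonist ODN was given at 0.5 mg/kg sc in the left flank. Serum IL-12 was measured by ELISA 2 h later. Representative of two experiments.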

Mus musculus [8] = assay: Immunostimulatory activity in C57BL/6 mouse assessed as inhibition of 5'-CTATCTGACGTTCTCTGT-3'-induced IL10 production in serum at 2 mg/kg, sc administered 24 hrs prior to 5'-CTATCTGACGTTCTCTGT-3' challenge measured after 2 hrs by Luminex multiplex assay; type: functional, organism-based; set-up: dose 2 mg/kg; summary of the method: as §2
Mus musculus [9] = assay: Immunostimulatory activity in C57BL/6 mouse assessed as induction of IL10 level in serum at 2 mg/kg, sc after 2 hrs by Luminex multiplex assay; type: functional, organism-based; set-up: dose 2 mg/kg; summary of the method: as §1
Mus musculus [10] = assay: Immunostimulatory activity in C57BL/6 mouse assessed as induction of MCP1 level in serum at 2 mg/kg, sc after 2 hrs by Luminex multiplex assay; type: functional, organism-based; set-up: dose 2 mg/kg; summary of the method: as §1
Splenocyte [11] = assay: Inhibition of 5'-CTATCTGACGTTCTCTGT-3'-induced IL6 secretion in C57BL/6 mouse splenocytes at 4 ug/ml after 24 hrs by sandwich ELISA; type: functional, cell-based; summary of the method: as §4

Cc1cn([C@@H]2O[C@H](COP(=O)(S)O[C@H]3C[C@H](n4ccc(N)nc4=O)O[C@@H]3COP(=O)(S)O[C@H]3C[C@H](n4cc(C)c(=O)[nH]c4=O)O[C@@H]3COP(=O)(S)O[C@H]3C[C@H](n4ccc(N)nc4=O)O[C@@H]3COP(=O)(S)O[C@H]3C[C@H](n4cc(C)c(=O)[nH]c4=O)O[C@@H]3COP(=O)(S)O[C@H]3C[C@H](n4cc(C)c(=O)[nH]c4=O)O[C@@H]3COP(=O)(S)O[C@H]3C[C@H](n4cnc5c(=O)[nH]c(N)nc54)O[C@@H]3COP(=O)(S)O[C@H]3C[C@H](n4ccc(N)nc4=O)O[C@@H]3COP(=O)(S)O[C@H]3C[C@H](n4cnc5c(N)ncnc54)O[C@@H]3COP(=O)(S)O[C@H]3C[C@H](n4cnc5c(=O)[nH]c(N)nc54)O[C@@H]3COP(=O)(S)O[C@H]3C[C@H](n4cc(C)c(=O)[nH]c4=O)O[C@@H]3COP(=O)(S)O[C@H]3C[C@H](n4ccc(N)nc4=O)O[C@@H]3COP(=O)(S)O[C@H]3C[C@H](n4cc(C)c(=O)[nH]c4=O)O[C@@H]3COP(=O)(S)O[C@H]3C[C@H](n4cnc5c(N)ncnc54)O[C@@H]3COP(=O)(S)O[C@H]3C[C@H](n4cc(C)c(=O)[nH]c4=O)O[C@@H]3COP(=O)(S)O[C@@H]3C[C@@H](n4ccc(N)nc4=O)O[C@H]3CO)[C@@H](OP(=O)(S)OC[C@H]3O[C@@H](n4cnc5c(=O)[nH]c(N)nc54)C[C@@H]3OP(=O)(S)OC[C@H]3O[C@@H](n4cc(C)c(=O)[nH]c4=O)C[C@@H]3O)[C@H]2O)c(=O)[nH]c1=O (some centres undefined)
50%: inhibition in vivo at 2 mg/kg (Mus musculus [7])
active: Activity (Mus musculus [2]) | Activity (Splenocyte [3]) | Activity (Splenocyte [4]) | Activity (Splenocyte [5]) | Activity (Mus musculus [8]) | Activity (Splenocyte [11])
inactive: Activity (Mus musculus [1]) | Activity [6] | Activity (J774) | Activity (Mus musculus [9]) | Activity (Mus musculus [10])

CO[C@@H]1[C@H](OP(=O)(S)OC[C@H]2O[C@@H](n3cnc4c(=O)[nH]c(N)nc43)C[C@@H]2OP(=O)(S)OC[C@H]2O[C@@H](n3cc(C)c(=O)[nH]c3=O)C[C@@H]2OP(=O)(S)OC[C@H]2O[C@@H](n3cc(C)c(=O)[nH]c3=O)C[C@@H]2OP(=O)(S)OC[C@H]2O[C@@H](n3ccc(N)nc3=O)C[C@@H]2OP(=O)(S)OC[C@H]2O[C@@H](n3cc(C)c(=O)[nH]c3=O)C[C@@H]2OP(=O)(S)OC[C@H]2O[C@@H](n3ccc(N)nc3=O)C[C@@H]2OP(=O)(S)OC[C@H]2O[C@@H](n3cc(C)c(=O)[nH]c3=O)C[C@@H]2OP(=O)(S)OC[C@H]2O[C@@H](n3cnc4c(=O)[nH]c(N)nc43)C[C@@H]2OP(=O)(S)OC[C@H]2O[C@@H](n3cc(C)c(=O)[nH]c3=O)C[C@@H]2O)[C@@H](COP(=O)(S)O[C@H]2C[C@H](n3cnc4c(N)ncnc43)O[C@@H]2COP(=O)(S)O[C@H]2C[C@H](n3cnc4c(=O)[nH]c(N)nc43)O[C@@H]2COP(=O)(S)O[C@H]2C[C@H](n3cc(C)c(=O)[nH]c3=O)O[C@@H]2COP(=O)(S)O[C@H]2C[C@H](n3ccc(N)nc3=O)O[C@@H]2COP(=O)(S)O[C@H]2C[C@H](n3cc(C)c(=O)[nH]c3=O)O[C@@H]2COP(=O)(S)O[C@H]2C[C@H](n3cnc4c(N)ncnc43)O[C@@H]2COP(=O)(S)O[C@H]2C[C@H](n3cc(C)c(=O)[nH]c3=O)O[C@@H]2COP(=O)(S)O[C@H]2C[C@H](n3ccc(N)nc3=O)O[C@@H]2CO)O[C@H]1n1ccc(N)nc1=O (some centres undefined)
50%: inhibition in vivo at 2 mg/kg (Mus musculus [7])
inactive: Activity (Mus musculus [1]) | Activity [6] | Activity (J774) | Activity (Mus musculus [9]) | Activity (Mus musculus [10])
active: Activity (Mus musculus [2]) | Activity (Splenocyte [3]) | Activity (Splenocyte [4]) | Activity (Splenocyte [5]) | Activity (Mus musculus [8]) | Activity (Splenocyte [11])
